In ChEMBL document CHEMBL1140767, “Discovery and structure-activity relationship of N-phenyl-1H-pyrazolo[3,4-b]quinolin-4-amines as a new series of potent apoptosis inducers” (Bioorg Med Chem, 2008) one finds EC50, GI50 and Activity data, which are given here for 20 molecules.

Several values for one entry are separate records, joined by “and”; a condition that tells them apart may be missing. Identical values can stand only once.

For assay [1], the system named is SNU-398. Description: Induction of apoptosis in human SNU398 cells assessed as caspase-3 activation. The assay is classed as functional, cell-based. In a few lines:
(§1)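 Cells grown in RPMI-1640 + 10% FCS, trypsinized, and resuspended at 0.65 × 10^6 cells/mL. Treated in 384-well plates with 0.005–10 µM final compound (1% DMSO) for 24 h. N-(Ac-DEVD)-N'-ethoxycarbonyl-R110 substrate was then added, and fluorescence (ex 485/em 525 nm) was read at 0 and 3 h. Activity is the net RFU ratio of test to control. EC50 from a sigmoidal fit at 50% maximal response; mean of ≥3 experiments ± SEM.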

Assay [2] concerns T47D. Description: Induction of apoptosis in human T47D cells assessed as caspase-3 activation. The assay is classed as functional, cell-based. The method, boiled down: as §1
Assay [3] has as its system HCT-116. In words: Induction of apoptosis in human HCT116 cells assessed as caspase-3 activation. It is filed as functional, cell-based. The method, boiled down: as §1
In assay [4] the test system is SNU-398. Description: Antiproliferation activity against human SNU398 cells. It is filed as functional. The method, boiled down:
(§2)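 Cells in RPMI-1640 + 10% FCS, 5% CO2, 37 °C. Seeded at 4.4 × 10^4 cells/mL in 96-well plates and exposed to compound at 0.001–10 µM final (1% DMSO) for 48 h at 37 °C. Viability read by CellTiter-Glo luminescence. A 0.5 h plate gave the initial-cell baseline and untreated wells gave maximal proliferation. GI50 is the mean of ≥3 experiments ± SEM.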

In assay [5] the test system is T47D. In words: Antiproliferation activity against human T47D cells. The assay is classed as functional. In a few lines:
as §2

The subject of assay [6] is HCT-116. Description: Antiproliferation activity against human HCT116 cells. It is filed as functional. The method, boiled down: as §2
Assay [7] concerns T47D. In words: Induction of apoptosis in human T47D cells assessed as accumulation at S phase at […] after 24 hrs. The assay is classed as functional. The method, boiled down:
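T47D cells treated with 50 nM compound, or DMSO as control, for 24 h or 48 h at 37 °C. Cells then stained with propidium iodide and analysed by flow cytometry for DNA-content histograms. Sub-diploid DNA content was taken to indicate apoptotic cells.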

As for `CC(=O)c1ccc(Nc2c3ccccc3nc3c2c(C)nn3C)cc1`, the figures for the half-maximal effective concentration (EC50) with SNU-398 [1], in the assay on T47D [2] and in the assay on HCT-116 [3] were 270 nM, 520 nM and 660 nM, respectively.

Take `COc1ccc(Sc2c3ccccc3nc3c2c(C)nn3C)cc1`: the values for the concentration for a half-maximal effect (EC50) in the assay on SNU-398 [1], with T47D [2] and with HCT-116 [3] were 4990 nM, 5470 nM and 6670 nM, respectively.

Consider `CCC(=O)c1ccc(Nc2c3ccccc3nc3c2c(C)nn3C)cc1`, for which the EC50 with SNU-398 [1] came to 34 nM; with T47D [2], 71 nM; in the assay on HCT-116 [3] it was 64 nM. Moreover, the concentration for 50% growth inhibition (GI50) in the assay on SNU-398 [4] was 16 nM; in the assay with T47D [5] it was 26 nM; with HCT-116 [6], 42 nM. Besides, the Activity in the assay on T47D [7] was 13.6% and 7.6% and 18.8%.

Regarding `CC(=O)c1ccc(Oc2c3ccccc3nc3c2c(C)nn3C)cc1`, the 50% effective concentration (EC50) in the assay on SNU-398 [1], with T47D [2] and in the assay with HCT-116 [3] was over 10000 nM throughout.

For `CCC(=O)c1ccc(Nc2c3ccccc3nc3c2c(C)nn3CC)cc1`, the figures for the EC50 in the assay on SNU-398 [1], in the assay on T47D [2] and with HCT-116 [3] were 150 nM, 210 nM and 190 nM, respectively.

In the case of `Cc1nn(C)c2nc3ccccc3c(Nc3ccc(C(=O)O)cc3)c12`, the EC50 with SNU-398 [1], in the assay on T47D [2] and in the assay on HCT-116 [3] was over 10000 nM each time.

For the molecule `COC(=O)c1ccc(N(C)c2c3ccccc3nc3c2c(C)nn3C)cc1`, the figures for the half-maximal effective concentration (EC50) in the assay on SNU-398 [1], with T47D [2] and in the assay with HCT-116 [3] were 1330 nM, 5210 nM and 6080 nM, respectively.

`CCC(O)c1ccc(Nc2c3ccccc3nc3c2c(C)nn3C)cc1` (stereo not drawn): the figures for the concentration for a half-maximal effect (EC50) in the assay with SNU-398 [1], with T47D [2] and with HCT-116 [3] were 53 nM, 140 nM and 330 nM, respectively. Also, the GI50 in the assay on SNU-398 [4] worked out at 140 nM; in the assay on T47D [5], 590 nM; in the assay on HCT-116 [6], 930 nM.

For the molecule `COc1ccc(Nc2c3ccccc3nc3c2c(C)nn3C)cc1`, the results for the concentration for a half-maximal effect (EC50) with SNU-398 [1], in the assay on T47D [2] and in the assay with HCT-116 [3] were 480 nM, 1010 nM and 1250 nM, respectively.

On to `COC(=O)c1ccc(Nc2c3ccccc3nc3c2c(C)nn3C)cc1`, for which the values for the half-maximal effective concentration (EC50) with SNU-398 [1], in the assay with T47D [2] and in the assay on HCT-116 [3] were 270 nM, 540 nM and 670 nM, respectively.

For `COc1ccc(Nc2c3ccccc3nc3[nH]nc(C)c23)cc1`, the concentration giving a half-maximal response (EC50) in the assay on SNU-398 [1], in the assay with T47D [2] and with HCT-116 [3] was over 10000 nM in each case. The GI50 in the assay on SNU-398 [4], with T47D [5] and in the assay with HCT-116 [6] was over 10000 nM in each case.

For the molecule `CC(=O)c1ccc(Nc2c3cc(C)ccc3nc3c2c(C)nn3C)cc1`, the EC50 with SNU-398 [1], in the assay with T47D [2] and in the assay with HCT-116 [3] was over 10000 nM each time.

Regarding `CC(=O)c1ccc(Nc2c3ccccc3nc3c2cnn3C)cc1`, the half-maximal effective concentration (EC50) is 730 nM with SNU-398 [1], 1150 nM in the assay with T47D [2] and 1360 nM in the assay on HCT-116 [3].

`Cc1nn(C)c2nc3ccccc3c(Nc3ccc(C(N)=O)cc3)c12`: the concentration for a half-maximal effect (EC50) with SNU-398 [1], in the assay with T47D [2] and in the assay on HCT-116 [3] was over 10000 nM each time.

On to `CC(=O)c1ccc(Nc2c3cccc(C)c3nc3c2c(C)nn3C)cc1`, for which the results for the EC50 in the assay with SNU-398 [1], in the assay on T47D [2] and in the assay on HCT-116 [3] were 660 nM, 1110 nM and 940 nM, respectively.

On to `Cc1nn(C)c2nc3ccccc3c(Nc3ccc(C(=O)C(C)C)cc3)c12`, for which the results for the EC50 with SNU-398 [1], with T47D [2] and with HCT-116 [3] were 240 nM, 440 nM and 390 nM, respectively.

In the case of `COc1cccc(Nc2c3ccccc3nc3c2c(C)nn3C)c1`, the figures for the EC50 in the assay on SNU-398 [1], in the assay on T47D [2] and in the assay with HCT-116 [3] were over 10000 nM, 7260 nM and over 10000 nM, respectively.

As to `CC(=O)c1cccc(Nc2c3c(nc4ccccc24)CCC3)c1`, the figures for the half-maximal effective concentration (EC50) with SNU-398 [1], in the assay on T47D [2] and in the assay with HCT-116 [3] were 440 nM, 450 nM and 660 nM, respectively. Besides, the figures for the 50% growth inhibitory concentration (GI50) in the assay on SNU-398 [4], in the assay with T47D [5] and with HCT-116 [6] were 170 nM, 560 nM and 500 nM, respectively.

`CC(=O)c1ccc(Nc2c3ccccc3nc3c2c(C(C)C)nn3C)cc1`: the EC50 in the assay on SNU-398 [1], in the assay on T47D [2] and with HCT-116 [3] was over 10000 nM throughout.

Consider `CCC(=O)c1ccc(Nc2c3cccc([N+](=O)[O-])c3nc3c2c(C)nn3C)cc1`, for which the concentration giving a half-maximal response (EC50) in the assay with SNU-398 [1] was 270 nM; with T47D [2], 510 nM; with HCT-116 [3] it was 480 nM.

In general, EC50 refers to the concentration at which the effect is half-maximal. The GI50 is the concentration that inhibits growth by half. High values mean lower sensitivity of the cells, low ones greater sensitivity of the cells.
